Results: ChEMBL document CHEMBL3526062, “Role of human UDP-glucuronosyltransferases in the biotransformation of the triazoloacridinone and imidazoacridinone antitumor agents C-1305 and C-1311: highly selective substrates for UGT1A10” (Drug Metab Dispos, 2012)

How the values were obtained:
[1] = Drug metabolism in human duodenum microsomes assessed as glucuronidation activity at 0.1 mM for 60 mins in presence of 3 mM UDP-GlcUA; format: ADME, microsome; settings: 1 h, 100 µM
Summary of the method: (§1)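 Microsomes from single donors (20 μg protein) incubated with 0.1 mM substrate and 3 mM UDP-GlcUA for 60 min at 37°C in Tris-HCl pH 7.4 buffer with 5 mM MgCl2, 5 mM saccharolactone and 2% DMSO. Glucuronide measured by HPLC; donor data summarized as box-and-whisker plots.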

[2] = target: T1, UDP-glucuronosyltransferase 1A10 (Homo sapiens, UniProt Q9HAW8); assay: Activity of human recombinant UGT1A10 expressed in baculovirus-infected Sf9 cells assessed as metabolite formation at 200 uM after 60 mins by HPLC analysis; format: ADME; settings: sf9, 1 h
T1 sequence (Q9HAW8 whole entry): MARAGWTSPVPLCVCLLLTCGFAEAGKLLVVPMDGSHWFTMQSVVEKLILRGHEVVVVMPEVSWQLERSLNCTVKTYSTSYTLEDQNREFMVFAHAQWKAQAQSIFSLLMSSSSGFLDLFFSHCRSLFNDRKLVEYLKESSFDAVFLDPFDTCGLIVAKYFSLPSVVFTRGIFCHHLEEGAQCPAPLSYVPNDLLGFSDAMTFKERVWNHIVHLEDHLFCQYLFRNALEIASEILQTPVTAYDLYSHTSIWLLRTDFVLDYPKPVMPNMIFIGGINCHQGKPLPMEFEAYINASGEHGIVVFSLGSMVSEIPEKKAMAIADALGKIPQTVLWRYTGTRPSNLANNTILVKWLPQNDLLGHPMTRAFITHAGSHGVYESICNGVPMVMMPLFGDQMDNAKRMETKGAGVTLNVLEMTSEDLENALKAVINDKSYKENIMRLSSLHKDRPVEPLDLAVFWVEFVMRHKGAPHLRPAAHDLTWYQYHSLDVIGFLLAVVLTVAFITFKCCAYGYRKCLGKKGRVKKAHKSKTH
Summary of the method: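 Protein (5 μg UGT1A10 or microsomal) incubated with 0.2 mM substrate and 3 mM UDP-GlcUA, 60 min. HPLC on C18 at 25°C with a 15–80% methanol gradient in 0.05 M ammonium formate pH 3.4 at 1 ml/min. ESI positive-ion MS and UV/Vis spectra taken from the peaks. Glucuronide confirmed by 60 min further treatment with 1000 U E. coli β-glucuronidase.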

[3] = Drug metabolism in human intestinal microsomes assessed as glucuronidation per mg of protein after 60 mins by Michaelis-Menten equation in presence of 3 mM UDP-GlcUA; format: ADME, Intestine, Microsome; settings: 1 h
Summary of the method: (§2)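 Recombinant UGT membrane protein (5 μg; His-tagged UGT1A levels normalized by anti-His Western blot) or single-donor microsomes (20 μg) incubated with substrate 5–1000 μM and 3 mM UDP-GlcUA in […] pH 7.4, 5 mM MgCl2, 5 mM saccharolactone, 2% DMSO, 60 min, 37°C. Ethanol stop, centrifuged, HPLC-UV. Initial velocities fitted to Michaelis-Menten, Hill or substrate-inhibition models; three determinations.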

[4] = Drug metabolism in human intestinal microsomes assessed as ratio of Vmax to Km for glucuronidation per mg of protein after 60 mins by Michaelis-Menten equation in presence of 3 mM UDP-GlcUA; format: ADME, Intestine, Microsome; settings: 1 h; summary of the method: as §2
[5] = Drug metabolism in human intestinal microsomes assessed as glucuronidation after 60 mins by Michaelis-Menten equation in presence of 3 mM UDP-GlcUA; format: ADME, Intestine, Microsome; summary of the method: as §2
[6] = target: T2, UDP-glucuronosyltransferase 1A3 (Homo sapiens, UniProt P35503); assay: Activity of human recombinant UGT1A3 expressed in baculovirus-infected Sf9 cells assessed as glucuronidation activity per mg of protein at 100 to 200 uM after 60 mins in presence of 3 mM UDP-GlcUA; format: ADME; settings: sf9, 1 h
T2 sequence (P35503 whole entry): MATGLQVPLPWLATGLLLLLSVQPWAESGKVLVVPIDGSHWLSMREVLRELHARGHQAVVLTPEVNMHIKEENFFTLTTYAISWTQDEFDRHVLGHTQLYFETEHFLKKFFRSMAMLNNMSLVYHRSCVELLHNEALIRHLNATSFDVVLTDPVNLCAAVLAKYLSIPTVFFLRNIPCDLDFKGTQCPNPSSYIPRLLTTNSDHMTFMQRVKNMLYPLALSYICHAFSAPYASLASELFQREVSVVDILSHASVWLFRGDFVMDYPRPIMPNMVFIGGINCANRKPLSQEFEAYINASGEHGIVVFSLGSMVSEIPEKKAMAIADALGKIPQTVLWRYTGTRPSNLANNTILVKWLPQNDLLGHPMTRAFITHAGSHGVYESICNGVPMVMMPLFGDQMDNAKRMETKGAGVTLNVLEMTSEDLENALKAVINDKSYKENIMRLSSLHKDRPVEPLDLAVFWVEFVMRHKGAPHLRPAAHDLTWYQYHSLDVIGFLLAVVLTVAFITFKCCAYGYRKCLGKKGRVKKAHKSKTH
Summary of the method: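 Screening: 5 μg recombinant UGT protein (His-tag levels normalized) in Tris-HCl pH 7.4, 5 mM MgCl2, 5 mM saccharolactone, 2% DMSO to permeabilize membranes. Substrate at 100 or 200 μM, added in water. Started with 3 mM UDP-GlcUA, 60 min at 37°C, stopped with ethanol, then centrifuged. Glucuronide quantified by reversed-phase C18 HPLC against the substrate response; triplicates.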

[7] = Drug metabolism in human liver microsomes assessed as glucuronidation after 60 mins by Michaelis-Menten equation in presence of 3 mM UDP-GlcUA; format: ADME; summary of the method: as §2
Liver microsome = assay: Drug metabolism in human liver microsomes assessed as glucuronidation per mg of protein after 60 mins by Michaelis-Menten equation in presence of 3 mM UDP-GlcUA; format: ADME; settings: 1 h; summary of the method: as §2
[8] = Drug metabolism in human ileum microsomes assessed as glucuronidation activity at 0.1 mM for 60 mins in presence of 3 mM UDP-GlcUA; format: ADME; settings: 1 h, 100 µM; summary of the method: as §1
[9] = Drug metabolism in human stomach microsomes assessed as glucuronidation activity at 0.1 mM for 60 mins in presence of 3 mM UDP-GlcUA; format: ADME; settings: 1 h, 100 µM; summary of the method: as §1
[10] = Drug metabolism in human colon microsomes assessed as glucuronidation activity at 0.1 mM for 60 mins in presence of 3 mM UDP-GlcUA; format: ADME, microsome; settings: 1 h, 100 µM; summary of the method: as §1

Row | SMILES | Drug metabolism [1] | Drug metabolism [2] | Vmax [3] [nmol/min/mg] | Vmax/Km [4] [µL/min] | Km at 1 h [5] [µM] | Drug metabolism [6] [nmol/min/mg] | Km at 1 h [7] [µM] | Vmax (Liver microsome) [nmol/min/mg] | Drug metabolism [8] | Drug metabolism [9] | Drug metabolism [10]
1 | CN(C)CCCNc1ccc2nnn3c4ccc(O)cc4c(=O)c1c23 | metabolite_detected | metabolite_detected | 0.413 | 5.4 | 76.9 | < 0.1 | 71.3 | 0.386 | metabolite_detected | metabolite_detected | metabolite_detected
2 | CCN(CC)CCNc1ccc2ncn3c4ccc(O)cc4c(=O)c1c23 [C-1311] | metabolite_detected | metabolite_detected | 0.823 | 5.2 | 159 | < 0.1 | 39.3 | 0.156 | metabolite_detected | metabolite_detected | metabolite_detected
